# In ChEMBL document CHEMBL1629542, “Epigallocatechin gallate inactivates clinical isolates of herpes simplex virus” (Antimicrob Agents Chemother, 2008):
# Key:
# Human alphaherpesvirus 2 = experiment: Antiviral activity against Human herpesvirus 2 strain 333 infected in African green monkey CV1 cells assessed as log reduction in viral titer at 100 uM; format: functional, CV-1
# How it was run: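 Lab strain HSV-2 333 was grown and titrated either in CV-1 cells or in Vero cells. Virus was incubated with 100 μM EGCG for 60 min, then titrated as tenfold dilutions for 5 days at 37°C with CPE scoring. Reed-Muench TCID50 of treated versus control virus gave the titer decrease. Mean of three experiments.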
# Human alphaherpesvirus 1 = experiment: Antiviral activity against Human herpesvirus 1 F1 infected in African green monkey Vero cells assessed as log reduction in viral titer at 100 uM
Compound,FC (Human alphaherpesvirus 2),FC (Human alphaherpesvirus 1)
O=C(O[C@@H]1Cc2c(O)cc(O)cc2O[C@@H]1c1ccc(O)c(O)c1)c1cc(O)c(O)c(O)c1 [EPICATECHIN GALLATE],>=1,
O=C(O[C@@H]1Cc2c(O)cc(O)cc2O[C@H]1c1cc(O)c(O)c(O)c1)c1cc(O)c(O)c(O)c1 [GALLOCATECHIN GALLATE],4,3.5
